Test results as given in ChEMBL document CHEMBL2311268, “Targeting the binding function 3 (BF3) site of the androgen receptor through virtual screening. 2. development of 2-((2-phenoxyethyl) thio)-1H-benzimidazole derivatives” (J Med Chem, 2013).
Active and inactive are the calls of the source. The rule behind the calls is not given here.

What was measured:
Androgen receptor [1] = biological target: T1, Androgen receptor (Homo sapiens, UniProt P10275); experiment: Inhibition of BF3 site of androgen receptor in human LNCAP cells expressing ARR2PB after 3 days by eGFP transcriptional assay; type: cell-based
T1 sequence (P10275 whole entry): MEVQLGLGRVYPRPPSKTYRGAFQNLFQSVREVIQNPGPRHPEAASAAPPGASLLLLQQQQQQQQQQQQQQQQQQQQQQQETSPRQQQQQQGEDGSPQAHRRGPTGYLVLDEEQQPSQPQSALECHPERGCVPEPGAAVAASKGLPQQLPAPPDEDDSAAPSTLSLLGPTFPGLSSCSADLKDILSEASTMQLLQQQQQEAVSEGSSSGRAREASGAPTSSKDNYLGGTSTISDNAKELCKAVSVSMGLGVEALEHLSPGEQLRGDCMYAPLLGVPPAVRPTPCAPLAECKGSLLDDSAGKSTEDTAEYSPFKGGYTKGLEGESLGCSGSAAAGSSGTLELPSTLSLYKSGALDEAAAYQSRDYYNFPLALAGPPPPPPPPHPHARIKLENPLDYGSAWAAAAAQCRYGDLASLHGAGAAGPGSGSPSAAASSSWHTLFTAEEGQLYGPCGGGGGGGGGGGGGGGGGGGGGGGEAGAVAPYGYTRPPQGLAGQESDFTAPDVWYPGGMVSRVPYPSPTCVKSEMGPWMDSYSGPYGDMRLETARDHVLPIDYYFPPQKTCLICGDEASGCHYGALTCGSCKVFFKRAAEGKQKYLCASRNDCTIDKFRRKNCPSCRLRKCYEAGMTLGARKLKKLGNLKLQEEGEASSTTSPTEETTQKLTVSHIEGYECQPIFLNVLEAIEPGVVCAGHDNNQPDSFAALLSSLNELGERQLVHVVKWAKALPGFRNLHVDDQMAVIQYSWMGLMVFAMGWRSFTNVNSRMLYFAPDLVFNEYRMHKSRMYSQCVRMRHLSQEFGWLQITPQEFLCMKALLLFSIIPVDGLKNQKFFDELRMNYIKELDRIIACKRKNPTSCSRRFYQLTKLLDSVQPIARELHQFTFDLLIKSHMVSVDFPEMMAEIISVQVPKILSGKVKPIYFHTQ

PC-3 = experiment: Cytotoxicity against AR independent human PC3 cells assessed as growth inhibition at 6 uM after 4 days; type: functional, cell-based
Summary of the method: (§1)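 Viability read after a 4-day incubation with compound at 6 µM in LNCaP, enzalutamide-resistant LNCaP-derived and AR-independent PC3 prostate cancer cells; data given as mean ± SEM.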

LNCaP [2] = experiment: Cytotoxicity against enzalutamide-resistant human LNCAP cells assessed as growth inhibition at 6 uM after 4 days; type: functional, cell-based; summary of the method: as §1
LNCaP [3] = experiment: Cytotoxicity against human LNCAP cells assessed as growth inhibition at 6 uM after 4 days; type: functional, cell-based; summary of the method: as §1
[4] = biological target: T2, Estrogen receptor (Homo sapiens) (UniProt P03372); experiment: Inhibition of estrogen receptor alpha in human MCF7 cells at 1 to 10 uM after 3 days by luciferase reporter gene assay; type: cell-based
T2 sequence (whole entry): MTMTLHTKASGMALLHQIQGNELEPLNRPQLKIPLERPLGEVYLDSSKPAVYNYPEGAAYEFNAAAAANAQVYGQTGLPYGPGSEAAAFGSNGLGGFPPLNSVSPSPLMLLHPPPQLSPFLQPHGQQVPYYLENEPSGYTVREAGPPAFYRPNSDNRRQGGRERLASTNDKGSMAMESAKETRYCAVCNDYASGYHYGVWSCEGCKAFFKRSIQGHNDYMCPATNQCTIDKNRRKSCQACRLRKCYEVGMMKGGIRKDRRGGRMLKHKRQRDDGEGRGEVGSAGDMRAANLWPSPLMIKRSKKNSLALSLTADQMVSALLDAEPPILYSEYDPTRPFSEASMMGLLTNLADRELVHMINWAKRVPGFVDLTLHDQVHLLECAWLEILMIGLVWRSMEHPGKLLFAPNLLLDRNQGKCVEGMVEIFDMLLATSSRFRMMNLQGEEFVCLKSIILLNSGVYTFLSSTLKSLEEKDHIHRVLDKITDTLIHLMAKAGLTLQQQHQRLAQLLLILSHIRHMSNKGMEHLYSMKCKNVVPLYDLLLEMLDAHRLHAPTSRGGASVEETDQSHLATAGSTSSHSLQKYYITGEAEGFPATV
Summary of the method: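 MCF-7 cells were kept 5 days in phenol-red-free RPMI 1640 with 10% CSS, then seeded. After 24 h they were transfected with a luciferase plasmid driven by a consensus estrogen response element. Next day they were treated with 1 nM E2 plus test compound (10 µM final) in 0.1% EtOH/0.1% DMSO. Cells were lysed 24 h later and luminescence read.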

Androgen receptor [5] = biological target: T1, Androgen receptor; experiment: Inhibition of BF3 site of androgen receptor in human LNCAP cells expressing ARR2PB assessed as reduction in PSA level after 3 days; type: cell-based
Androgen receptor [6] = biological target: T1, Androgen receptor; type: cell-based, LNCaP

SMILES	IC50 (Androgen receptor [1]) [µM]	other results
Cc1cccc(OCCSc2nc3ccccc3n2CC(=O)OC(C)C)c1	13.7	
NS(=O)(=O)c1ccc(OCCSc2nc3ccccc3[nH]2)cc1	62	
c1ccc(OCCSc2nc3ccccc3[nH]2)cc1		growth inhibition (GI) (PC-3): inactive; growth inhibition (GI) (LNCaP [2]): inactive; growth inhibition (GI) (LNCaP [3]): inactive; inhibition [4]: inactive
[O-][S+](CCOc1ccccc1)c1nc2ccccc2[nH]1 (stereo not drawn)	> 200	
c1ccc(OCCSc2nc3ccccc3o2)cc1	> 200	
CC(C)(C)c1cccc(OCCSc2nc3ccccc3n2CC(=O)O)c1	> 200	
COCCn1c(SCCOc2cccc(C)c2)nc2ccccc21	24.1	
O=C(O)CCn1c(SCCOc2ccccc2)nc2ccccc21	> 200	
c1ccc(OCCCSc2nc3ccccc3[nH]2)cc1	> 200	
c1ccc(CCCSc2nc3ccccc3[nH]2)cc1	12	
Cc1cc(C)cc(OCCSc2nc3ccccc3n2CC(=O)O)c1	> 200	
COCCn1c(SCCOc2ccc(C)cc2)nc2ccccc21	12.7	
c1ccc(CCSc2nc3ccccc3[nH]2)cc1	7.4	
C=CCn1c(SCCOc2ccccc2)nc2ccccc21	> 200	
NS(=O)(=O)c1cccc2cc(SCCOc3ccccc3)[nH]c12	1.5	IC50 (Androgen receptor [5]): 1600 nM; growth inhibition (GI) (PC-3): inactive; IC50 (Androgen receptor [6]): 6.4 µM; growth inhibition (GI) (LNCaP [2]): Active; growth inhibition (GI) (LNCaP [3]): Active; inhibition [4]: inactive
Cc1ccc(OCCSc2nc3ccccc3n2CCC(=O)O)cc1	> 200	
Cc1cccc(OCCSc2nc3ccccc3n2CC(=O)O)c1	> 200	
Cc1cccc(OCCSc2nc3ccccc3n2CCOc2ccccc2)c1	> 200	
Cc1ccc(C)c(OCCSc2nc3ccccc3n2CC(=O)O)c1	> 200	
CCOC(=O)Cn1c(SCCOc2cccc(C)c2)nc2ccccc21	14.1	
Cc1ccc(OCCSc2nc3ccccc3n2CC(=O)OC(C)C)cc1	11.1	
Cc1ccc(OCCSc2nc3ccccc3n2CC(=O)O)cc1	164	
Cc1cccc(C)c1OCCSc1nc2ccccc2[nH]1	2.7	IC50 (Androgen receptor [5]): 1900 nM; growth inhibition (GI) (PC-3): inactive; IC50 (Androgen receptor [6]): 6.8 µM; growth inhibition (GI) (LNCaP [2]): Active; growth inhibition (GI) (LNCaP [3]): Active; inhibition [4]: inactive
c1ccc(OCCNc2nc3ccccc3[nH]2)cc1	> 200	
c1ccc(OCCCc2nc3ccccc3[nH]2)cc1	> 200	

Second part, led by results:

IC50 (Androgen receptor [1]) [µM]	SMILES	other results
32.9	COC(=O)Cn1c(SCCOc2ccc(C)cc2)nc2ccccc21	
> 200	C=CCc1cccc(OCCSc2nc3ccccc3n2CC(=O)OC)c1	
> 200	Cc1cccc(OCCSc2nc3ccccc3n2CCC(=O)O)c1	
> 200	COC(=O)Cn1c(SCCOc2ccc(C)c(C)c2)nc2ccccc21	
19	Cc1ccccc1OCCSc1nc2ccccc2[nH]1	
> 200	Cc1ccc(OCCSc2nc3ccccc3n2CC(=O)O)cc1C	
4	Clc1ccc(OCCSc2nc3ccccc3[nH]2)cc1	
7	Cc1ccc(OCCSc2nc3ccccc3[nH]2)cc1	
> 200	c1ccc(NCCSc2nc3ccccc3[nH]2)cc1	
> 200	CCN(CC)C(=O)Cn1c(SCCOc2cccc(C)c2)nc2ccccc21	
5	Clc1cccc(OCCSc2nc3ccccc3[nH]2)c1	
> 200	CCc1cccc(OCCSc2nc3ccccc3n2CC(=O)O)c1	
> 200	CCOC(=O)Cn1c(SCCOc2cc(C)cc(C)c2)nc2ccccc21	
> 200	Cc1cccc(OCCSc2nc3ccccc3n2CC(=O)N2CCOCC2)c1	
> 200	OCCn1c(SCCOc2ccccc2)nc2ccccc21	
40.3	CCOC(=O)Cn1c(SCCOc2ccc(C)c(C)c2)nc2ccccc21	
1.8	Cc1cccc(OCCSc2nc3ccccc3[nH]2)c1	IC50 (Androgen receptor [5]): 3300 nM; growth inhibition (GI) (PC-3): inactive; IC50 (Androgen receptor [6]): 13 µM; growth inhibition (GI) (LNCaP [2]): Active; growth inhibition (GI) (LNCaP [3]): Active; inhibition [4]: inactive
55	CCOC(=O)Cn1c(SCCOc2cccc(CC)c2)nc2ccccc21	
> 200	CCc1cccc(OCCSc2nc3ccccc3n2CCC(=O)O)c1	
22.8	CCOc1cccc(OCCSc2nc3ccccc3n2CCOc2ccc(C)cc2)c1	
5.4	c1ccc(OCCSc2cc3ccccc3[nH]2)cc1	
35	CCn1c(SCCOc2cccc(C)c2)nc2ccccc21	
45	Cc1cccc(OCCSc2nc3ccccc3n2C)c1	
30.6	Cc1ccc(OCCSc2nc3ccccc3n2CC(=O)OC(C)C)cc1C	
12	CCn1c(SCCOc2ccccc2)nc2ccccc21	
> 200	CCc1cccc(OCCSc2nc3ccccc3n2CC(=O)OC)c1	
> 200	O=S(=O)(CCOc1ccccc1)c1nc2ccccc2[nH]1	
